Screens (PubChem)
KCNK9 inh = human KCNK9 channel inhibition | B-score at 10 µM | AID 488922 | HEK293 KCNK9, FluxOR thallium flux fluorescence; active compounds read low | Q9NPC2 | 1.2% of 310,000 active;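 active means ratio B-score over 3 SD below the library mean, with starting fluorescence within 5 SD of its mean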;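 further: negative B-score means less thallium flux so channel inhibition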
KCNK3 inh = human KCNK3 channel inhibition, primary screen; CHO-KCNK3 thallium flux, FluxOR fluorescence; active compounds read low; 0.84% of 340,000 active; B-score at 10 µM;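 active means B-score under library mean minus 4 SD, starting fluorescence ratio at most library mean plus 5 SD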;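 further: more negative B-score means stronger inhibition of thallium flux through KCNK3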
KCNQ1 act = potentiators or activators of human KCNQ1 potassium channel; B-score at 10 µM; AID 2648; 0.35% of 310,000 active; CHO-K1 KCNQ1, thallium flux FluxOR fluorescence; active compounds read high; P51787;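 active means fluorescence ratio B-score, a plate-corrected score, at least three library SD, with initial intensity B-score within 5 SD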
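assay system = KCNQ1-transfected CHO-K1 cells | medium = assay buffer with matched DMSO | probe or stimulus = depolarizing K+/Tl+ stimulus, K2SO4 and Tl2SO4 each 12.5 mM in 5x stock | dosing = single dose | incubation = dye 90 min, compound 20 min, room temperature | detection = kinetic FluxOR fluorescence, 10 s baseline plus 110 s post-stimulus | evaluation = ratio B score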
hERG protect = compounds protecting human hERG from proarrhythmic drug block | AID 1511 | activation (rescue from dofetilide block), less the hit threshold, % at 10 µM | CHO-hERG, FluxOR thallium flux, dofetilide IC70 present | 0.51% of 310,000 active | Q12809;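 active means activation above the mean of controls blocked by dofetilide plus 5 SD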;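 further: thallium influx through hERG after potassium depolarization seen as dye fluorescence rise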
Target sequence (Q12809 whole entry, looked up): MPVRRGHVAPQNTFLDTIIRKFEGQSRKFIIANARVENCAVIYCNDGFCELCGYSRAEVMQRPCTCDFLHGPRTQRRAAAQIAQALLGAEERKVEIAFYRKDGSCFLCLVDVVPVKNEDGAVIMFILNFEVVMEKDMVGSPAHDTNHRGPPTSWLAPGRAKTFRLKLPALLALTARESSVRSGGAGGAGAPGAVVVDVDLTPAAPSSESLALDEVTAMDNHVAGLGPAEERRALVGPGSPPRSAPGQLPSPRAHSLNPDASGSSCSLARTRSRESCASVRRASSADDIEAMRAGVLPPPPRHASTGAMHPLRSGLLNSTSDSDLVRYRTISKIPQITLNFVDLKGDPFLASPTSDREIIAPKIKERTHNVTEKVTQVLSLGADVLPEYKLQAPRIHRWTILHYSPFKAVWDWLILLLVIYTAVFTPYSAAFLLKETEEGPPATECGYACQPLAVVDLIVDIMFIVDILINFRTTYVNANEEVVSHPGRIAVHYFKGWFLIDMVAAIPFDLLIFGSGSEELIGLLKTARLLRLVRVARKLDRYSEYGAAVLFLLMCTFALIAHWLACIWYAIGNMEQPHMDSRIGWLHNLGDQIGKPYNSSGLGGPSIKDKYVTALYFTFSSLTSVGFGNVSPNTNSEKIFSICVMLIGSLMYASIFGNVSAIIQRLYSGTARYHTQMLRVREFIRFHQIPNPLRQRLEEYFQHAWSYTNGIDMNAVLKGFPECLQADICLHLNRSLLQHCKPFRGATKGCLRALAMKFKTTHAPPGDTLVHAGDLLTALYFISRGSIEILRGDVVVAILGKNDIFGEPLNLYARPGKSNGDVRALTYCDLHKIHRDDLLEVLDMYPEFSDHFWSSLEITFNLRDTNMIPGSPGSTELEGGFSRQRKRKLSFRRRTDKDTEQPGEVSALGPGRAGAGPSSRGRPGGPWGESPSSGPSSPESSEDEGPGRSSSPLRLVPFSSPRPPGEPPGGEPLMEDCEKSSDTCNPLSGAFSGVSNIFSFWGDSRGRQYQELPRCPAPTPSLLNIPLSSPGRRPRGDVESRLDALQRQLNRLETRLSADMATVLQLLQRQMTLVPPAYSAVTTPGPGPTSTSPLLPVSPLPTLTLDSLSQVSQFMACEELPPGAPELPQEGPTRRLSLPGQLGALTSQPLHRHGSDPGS
KCNQ1 inh = blocks the human KCNQ1 potassium channel; CHO-K1 KCNQ1, FluxOR thallium flux fluorescence; active compounds read high; B-score at 10 µM; 1.3% of 310,000 active;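 active means compounds whose thallium flux B-score, printed positive for inhibition, exceeds three library SD while starting fluorescence stays within three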;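 further: channel opened by potassium depolarization with thallium stimulus after 20 min compound exposure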
Cl transport mod = modulates chloride dependent transport by human KCC2; 2.2% of 190,000 active; KCC2 cells, thallium flux FluoZin-2 fluorescence; B-score of Tl+ flux slope (higher = more flux/activation; lower = inhibition) at 10 µM;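 active means thallium flux slope and its plate-corrected score both differing from the plate sample mean at a set confidence after two filtering rounds, in either direction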;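 further: slope of fluorescence scaled to starting intensity during 10 to 20 s after thallium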
KCNK9 inh conf = confirmation of human KCNK9 potassium channel inhibitors; shares compounds with KCNK9 inh; HEK293 KCNK9 cells, FluxOR thallium flux fluorescence; inhibition, % at 10 µM; 43% of 4,900 active; AID 492992;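 active means thallium signal inhibited by more than 5 SD of the compound-free buffer control wells, on both duplicate plates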
Kir2-1 spec = selectivity of KCNK9 modulators against mouse Kir2.1 | shares compounds with KCNK9 inh | Kir2.1 cells, FluxOR thallium flux fluorescence | inhibition, % at 10 µM | 4% of 4,900 active;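 active means thallium signal drop more than 5 SD beyond the mean of the no-compound control wells, seen in both duplicate plates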;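 further: signal is fluorescence rise after thallium addition divided by baseline fluorescence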
HEK293 Tl ctr = second counter-screen for KCNK9 modulators: effect in non-induced cells; shares compounds with KCNK9 inh; 40% of 4,900 active; inhibition, % at 10 µM; non-induced KCNK9-HEK293, FluxOR thallium flux; AID 492997;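 active means thallium signal drop beyond 5 SD of the untreated control mean, on both duplicate plates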
Each line names hits and unclear results; the compound was inactive in the other large screens (follow-up assays come after a bar, where shown). Rows were chosen to be rich in hits. Some 4.1% of all compounds tested hit in one or more screens of this group.

FC(F)(F)c1cccc(-c2nc(-c3ccncc3)no2)c1	none (no result: Cl transport mod)
O=C(OCC(=O)N1CCN(c2cccc(Cl)c2)CC1)c1ccco1	none (no result: KCNK9 inh, KCNQ1 act, hERG protect, KCNQ1 inh, Cl transport mod)
O=C(c1cc(Cl)cc(Cl)c1)N1CCC2CC1c1cc(-c3ccc4c(c3)OCO4)ccc12 (stereo not drawn)	none (no result: KCNK9 inh, KCNQ1 act, hERG protect, KCNQ1 inh, Cl transport mod)
CCOc1ccc(C(=O)NNC(=O)CN2C(=O)NC3(CCCC3)C2=O)cc1	none (no result: KCNK9 inh, KCNQ1 act, hERG protect, KCNQ1 inh, Cl transport mod)
O=[N+]([O-])c1cc(Cl)c2cccnc2c1O	none
N#C/C(=C/c1ccc(N2CCCCCC2)o1)c1cccc(F)c1	KCNK9 inh -15.1, KCNK3 inh -13, KCNQ1 inh 9 | KCNK9 inh conf 74.0% | Kir2-1 spec inactive | HEK293 Tl ctr 71.0%
CC(=O)C1=C(C)NC(SCC(=O)c2cc(Cl)ccc2Cl)=C(C#N)C1c1ccco1 (stereo not drawn)	KCNK9 inh -14.1, KCNK3 inh -14.2, KCNQ1 inh 11 (no result: Cl transport mod) | KCNK9 inh conf 74.5% | Kir2-1 spec inactive | HEK293 Tl ctr 35.0%
COCCN=c1scc(-c2cc(OC)ccc2OC)n1/N=C/c1c[nH]c2ccccc12	none | KCNK9 inh conf inactive | Kir2-1 spec inactive | HEK293 Tl ctr inactive
CCOc1ccc(C(=O)Nc2cc(NC(=O)c3ccc(OCC)c(Cl)c3)cc(C(=O)O)c2)cc1Cl	none | KCNK9 inh conf inactive | Kir2-1 spec inactive | HEK293 Tl ctr inactive
Cc1sc(NC(=O)c2ccco2)c(C(c2cccnc2)N2CCC(C)CC2)c1C (stereo not drawn)	KCNK9 inh -14, KCNQ1 inh 9 (no result: Cl transport mod) | KCNK9 inh conf 66% | Kir2-1 spec inactive | HEK293 Tl ctr 42%
NCCCC[C@@H]1NC(=O)c2cc([N+](=O)[O-])cc(I)c2SC[C@@H](C(N)=O)NC(=O)[C@H](CCC(N)=O)NC1=O	none
C=C(C)C1CC=C(CN2CCN(Cc3ccccc3)CC2)CC1 (stereo not drawn)	none (no result: Cl transport mod) | KCNK9 inh conf inactive | Kir2-1 spec inactive | HEK293 Tl ctr inactive
CC(=O)Oc1cc(C)cc2oc(=O)cc(-c3ccccc3)c12	none (no result: Cl transport mod)
Cc1[nH]nc(-c2ccc(O)c(C)c2O)c1Oc1ccccc1	KCNK9 inh -14 | KCNK9 inh conf 34% | Kir2-1 spec inactive | HEK293 Tl ctr inactive
CC(=O)CCC1C2C(O)C(C(C)C)C(OC(=O)/C=C/c3ccccc3)CC12C (stereo not drawn)	none | KCNK9 inh conf inactive | Kir2-1 spec inactive | HEK293 Tl ctr inactive
CC1(C)CC(=O)C(C=NCCN2CCN(C3CC(=O)N(c4ccc(F)cc4)C3=O)CC2)=C(O)C1 (stereo not drawn)	none
c1ccc2c3c([nH]c2c1)C1(CCCCC1)NCC3	none
CSc1ccccc1OCc1cc(C(=O)N2CCC(c3ccncc3)CC2)no1	none (no result: Cl transport mod)
O=C(NCc1ccccn1)c1ccc(Cn2c(=S)[nH]c3ccc(Br)cc3c2=O)cc1	none
CCOC(=O)c1cc(-c2ccc(OC)cc2)n[nH]1	none
CCCN(CCC)C(=O)CC(c1ccccc1)c1cc(Br)ccc1O (stereo not drawn)	KCNK9 inh -13 (no result: Cl transport mod) | KCNK9 inh conf 36% | Kir2-1 spec inactive | HEK293 Tl ctr 40%
COc1cc(OC)cc(C(=O)Nc2cccc3cccnc23)c1	none (no result: Cl transport mod)
C=CCSc1nnc(-c2ccccc2N=Cc2c(C)[nH]n(-c3ccccc3)c2=O)c(=O)[nH]1	none
O=C(O)c1cc(NN=Nc2ccc(Br)cc2)cc([N+](=O)[O-])c1	none | KCNK9 inh conf inactive | Kir2-1 spec inactive | HEK293 Tl ctr inactive
CCOC(=O)C1CCN(CCCSc2ccc(C)cc2)CC1	none (no result: Cl transport mod) | KCNK9 inh conf inactive | Kir2-1 spec inactive | HEK293 Tl ctr inactive
CCCCCCCCCCCCN1[C@@H](CC(=O)O)c2cc(C(F)(F)F)ccc2S1(=O)=O	none (no result: Cl transport mod) | KCNK9 inh conf inactive | Kir2-1 spec inactive | HEK293 Tl ctr inactive
CCOc1ncccc1C(=O)OCC(=O)Nc1cc(S(=O)(=O)N2CCOCC2)ccc1C	none
